Screening data from PubChem.
In the library only some 1.3% were active in any assay of this set; here they are far more common.
TPT1 inhibitor: blocks Candida albicans tRNA 2'-phosphotransferase | recombinant caTPT1, FP RNA substrate dephosphorylation | inhibition, % at 5 µM | 300,000 compounds, 0.81% hits | AID 1962;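 active = inhibition above the mean of all tested compounds plus 3 SD, set per screening campaign, cut at about 24% in these data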;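 also: plate controls were DMSO alone for no effect and ferristatin control at 100 nM for full effect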
aDG glyco up: alpha-DG glycosylation activation. Pro5-aDG cells, alpha-DG glycosylation AlphaScreen (IIH6); 0% Pro5, 100% B10-LARGE cell signal. activation, % at 10 µM. 360,000 compounds, 0.22% hits;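 active = activation of at least 8% versus controls, or a plate z-score of at least 8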;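 also: Pro5 are CHO cells carrying HIG-tagged alpha-DG that lacks glycosylation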
CSN deneddyl inh: CSN deneddylation inhibition | Q92905 | Purified CSN, SCF-Nedd8-OG deneddylation, fluorescence polarization | inhibition, % at 12.5 µM | 360,000 compounds, 0.38% hits | AID 651999;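 active = pattern-corrected inhibition above about 35%, with an unprinted fluorescence ratio check between 0.5 and 1.5, limit read from the data, passing the limit was not always enough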;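 also: 0% = enzyme with substrate and 100% = substrate without enzyme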
Target sequence (Q92905 whole entry, looked up, one chain of several): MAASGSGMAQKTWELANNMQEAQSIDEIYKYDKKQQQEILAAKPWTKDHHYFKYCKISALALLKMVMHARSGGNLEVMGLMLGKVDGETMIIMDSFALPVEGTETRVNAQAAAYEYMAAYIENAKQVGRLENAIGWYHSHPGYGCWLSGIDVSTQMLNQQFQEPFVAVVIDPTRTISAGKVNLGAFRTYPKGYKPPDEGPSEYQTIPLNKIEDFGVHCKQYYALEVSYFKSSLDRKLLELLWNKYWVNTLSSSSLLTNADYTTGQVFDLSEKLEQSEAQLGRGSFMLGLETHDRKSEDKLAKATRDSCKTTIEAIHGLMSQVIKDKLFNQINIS
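Assay system: purified human Csn5 enzyme expressed in HEK293T cells; Input: 0.24 nM Csn5 enzyme, final concentration; Reagent: 10 nM SCFSkp2-Nedd8OG; Compound dosing: 12.5 µM single point; Times: reaction 90 min, room temperature; Technique: fluorescence polarization readout.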
Xi reactivation: activators of X-chromosome reactivation in mouse fibroblasts; XiGFP mouse fibroblasts, % GFP-positive cells imaging, 3 d; cells co-treated with 5-aza-dC sensitizer; scaled so ellipticine positive control = 100%; activation, % at 7.58 µM; 360,000 compounds, 0.055% hits; AID 743238;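 active = mean normalized replicate activation at least 10% and every replicate at or above 10%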;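 also: 0% = median of on-plate neutral control wells and 100% = ellipticine 6 µM median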
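Schedule: 3 d treatment, 15 min room-temperature fixation; system: 68-5-11 XiGFP fibroblast line; buffer or medium: DMEM plus 5-aza-dC sensitizer; control set: ellipticine 6 µM positive control; compound: one concentration, pinned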
Rpn11 block: inhibitors of human proteasome Rpn11; human 26S proteasome, Ub4-pepOG fluorescence polarization; 20S core pre-blocked with epoxomicin; inhibition, % at 20 µM; 360,000 compounds, 0.59% hits; AID 588493;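 active = inhibition at 20 µM, scaled to each plate's controls, above about 33%, limit read from the data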
Target sequence (O00487 whole entry, looked up): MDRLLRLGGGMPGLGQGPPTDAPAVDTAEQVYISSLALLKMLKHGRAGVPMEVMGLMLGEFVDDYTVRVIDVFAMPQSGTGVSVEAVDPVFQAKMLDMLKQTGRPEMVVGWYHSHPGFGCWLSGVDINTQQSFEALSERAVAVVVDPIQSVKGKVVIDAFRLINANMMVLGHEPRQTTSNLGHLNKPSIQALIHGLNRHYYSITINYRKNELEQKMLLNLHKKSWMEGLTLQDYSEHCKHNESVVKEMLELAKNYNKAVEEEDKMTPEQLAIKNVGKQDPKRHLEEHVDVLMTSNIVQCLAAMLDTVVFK
HNF4A DNA FP: change in binding of human HNF4 alpha to DNA; P41235; HNF4a-FITC DNA binding, fluorescence polarization, 1 h; activity change, % at 10 µM; 360,000 compounds, 0.3% hits; in the data active = activity change above about 30%, passing the limit was not always enough
Rpn11 inh conf: confirmation of human proteasome Rpn11 inhibitors | inhibition, % at 20 µM | purified human 26S proteasome, Ub4-pepOG fluorescence polarization; proteasome pretreated with epoxomicin | 1,900 compounds, 29% hits | shares compounds with Rpn11 block | AID 602318
MMP-2 counter-1: counter-screen for RPN11 inhibitors: inhibition of human MMP-2; shares compounds with Rpn11 block; recombinant MMP-2, FRET peptide cleavage fluorescence; 1,900 compounds, 4% hits; AID 602330; inhibition, % at 20 µM;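 also: human MMP-2 activated beforehand with APMA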
Thrombin FP: thrombin (bovine) inhibition counter-screen | shares compounds with Rpn11 block | bovine thrombin cleavage of Ub4-pepOG, fluorescence polarization | inhibition, % at 20 µM | 1,900 compounds, 13% hits | AID 602333;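 active = mean inhibition at least 40% at 20 µM, or signal 3 deviations below plate average, so some actives read negative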;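 also: plate controls were thrombin with DMSO for no effect and buffer wells lacking thrombin for full effect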
CSN deneddyl val: Csn5 (human) deneddylation inhibition, single-concentration validation; shares compounds with CSN deneddyl inh; Csn5 deneddylation of SCF-Nedd8OG, fluorescence polarization, 90 min; inhibition, % at 16.6 µM; 540 compounds, 62% hits; AID 720654; in the data active = inhibition above about 50%;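 also: 0% = DMSO with enzyme and 100% = no enzyme wells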
MMP-2 counter-2: MMP-2 (human) inhibition, counter-screen for CSN hits | inhibition, % at 16.6 µM | AID 720655 | recombinant MMP-2, FRET substrate fluorescence, 60 min | 540 compounds, 33% hits | shares compounds with CSN deneddyl inh;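 active = corrected plate-normalized z-score of 5 or more, or -5 or less, or inhibition of 15% or more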;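 also: plate controls were DMSO wells with enzyme for no effect and buffer wells lacking MMP-2 for full effect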
Thrombin counter: counter-screen for CSN deneddylation inhibitors: bovine thrombin inhibition | inhibition, % at 16.6 µM | AID 720656 | 540 compounds, 49% hits | bovine thrombin cleavage of Ub4-pepOG, fluorescence polarization | shares compounds with CSN deneddyl inh;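 active = inhibition at or above a set limit, with a fluorescence interference ratio between 0.5 and a set maximum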
HNF4A confirm: change in binding of human HNF4 alpha to DNA, retest. shares compounds with HNF4A DNA FP. HNF4A-FITC DNA binding, fluorescence polarization, 1 h. activity change, % at 12.5 µM. 210 compounds, 99% hits. AID 1224897; call rule not given here
Numbers without * were called inactive; · = no result shown; + = active, no number; ! = not active in a repeat. Rule as the data show it, unless noted: active = inhibition above about 40%; inactive = the rest.

SMILES	TPT1 inhibitor	aDG glyco up	CSN deneddyl inh	Xi reactivation	Rpn11 block	HNF4A DNA FP	Rpn11 inh conf	MMP-2 counter-1	Thrombin FP	CSN deneddyl val	MMP-2 counter-2	Thrombin counter	others
CN(C)CC(=O)N1[C@@H]2c3ccc(C4=CCCC4)c(=O)n3C[C@H]1[C@H](CO)[C@H]2C(=O)NCC1CCCCC1	·	·	·	1	·	·	·	·	·	·	·	·
Cc1cc(C)c2nc(N3C(=O)C(O)=C(C(=O)c4ccco4)C3c3ccco3)sc2c1 (stereo unspecified)	5	0	35*	0	39*	-15	34	10	37	·	10	-6
CCOC(=O)CCC(=O)N1CCOCCOCCOCC1	-1	0	3	·	-1	0	·	·	·	·	·	·
O=C(CCN1C(=O)/C(=C/c2ccco2)SC1=S)Nc1ccc(C(=O)O)c(O)c1	14	0	52*	0	64*	-22	9	37	-1	73*	12	6
CCCOc1ccc(C2=NNC(=O)CC2)cc1	1	0	-1	0	2	4	·	·	·	·	·	·
COc1ccc2nc(C)cc(N/N=C/c3ccc(F)cc3)c2c1	1	0	45*	0	69*	-3	4	-27	-41	92*	16*	-10
Cc1sc2nc3c4ccccc4c(NCc4ccco4)nn3c(=O)c2c1C	6	0	64*	·	47*	-1	0	-13	-6	102*	7	7
O=C(O)CN1C(=O)/C(=C\c2cc(Br)ccc2OCc2ccc(Cl)cc2Cl)SC1=S	-3	0	36*	·	80*	-22	13	11	79*	33	2	8
COC(=O)c1cc2c(=O)c3ccccc3oc2nc1/C=C/N(C)C	·	0	77*	1	44*	110	30	-39	10	95*	-2	28*
c1ccc2c(c1)ncc1cccn12	1	0	2	·	4	-6	·	·	·	·	·	·
CN(/C=C/C(=C/C=[N+](C)c1ccccc1)OCCCS(=O)(=O)[O-])c1ccccc1	-1	0	34	0	·	112	·	·	·	·	·	·
CNC[C@H]1OCCCC[C@@H](C)Oc2ccc(NC(=O)Nc3cccc4ccccc34)cc2C(=O)N([C@H](C)CO)C[C@@H]1C	·	·	·	0	·	·	·	·	·	·	·	·
COc1cc(NS(=O)(=O)c2ccc(NC(=S)NC(=O)/C=C/c3ccco3)cc2)ncn1	·	0	49*	0	42*	-42	78*	24	47*	61*	23*	22*
O=C(CCCN1C(=O)/C(=C/c2ccco2)SC1=S)Nc1ccccc1C(=O)O	3	0	39*	0	68*	-56	4	38	-1	83*	25*	32*
Cc1cc(N2CCN(c3ccc([N+](=O)[O-])c4cccnc34)CC2)c2ccccc2n1	4	-1	59*	·	45*	138	48*	-64	-18	105*	-7	-1
CC(=O)NC1=NC(=O)/C(=C/c2cc(C)n(-c3cccc(C(=O)O)c3)c2C)S1	·	0	61*	0	136*	49*	+	40*	136*	-34	16*	53*
Cc1cccn2c(=O)c3cc(S(=O)(=O)c4ccccc4)c(=N)n(Cc4ccco4)c3nc12	6	0	-3	0	6	-3	·	·	·	·	·	·
COc1ccc(CN2CC3(CCN(C(=O)C4CCC4)CC3)c3c(n(C)c4cc(OC)ccc34)[C@H]2CO)cc1	·	·	·	0	·	·	·	·	·	·	·	·
CC[n+]1c(/C=C/c2ccc(N(C)C)cc2)ccc2ccccc21	9	1	2	0	17	10	·	·	·	·	·	·
COc1cc(N(C)C)ccc1C=c1c2ccccc2n2c1cc(-c1ccccc1)[n+]2C	·	-1	71*	1	115*	176	98*	-84	82*	-15	73*	57*
Cc1ccc[n+](-c2nc3ccccc3nc2C(=C=[N-])C#N)c1	15	0	63*!	0	49*!	60*	12	-3	3	·	·	·	HNF4A confirm=42*
COc1cc(C(=O)C(=O)N2CCN(c3ccc(C)cc3)CC2)cc2ccccc12	·	0	2	0	·	-1	·	·	·	·	·	·
Cc1nc(S/C(=C\c2ccc(-c3ccc(C(=O)O)c(Cl)c3)o2)C(=O)O)n[nH]1	·	0	73*	0	67*	-39	197*	22	24	·	19*	12
Cc1ccc(S(=O)(=O)Nc2ccc3c(c2)C(=O)N([C@H](C)CO)C[C@H](C)[C@@H](CN(C)C)OCCCC[C@H](C)O3)cc1	·	·	·	0	·	·	·	·	·	·	·	·
COc1ccc2c3c(n(C)c2c1)[C@H](CO)NCC31CCN(CC2CC2)CC1	·	·	·	0	·	·	·	·	·	·	·	·
O=C(C[C@H]1C[C@H]2c3cc(NC(=O)Nc4ccccc4F)ccc3O[C@H]2[C@H](CO)O1)NCC1CC1	·	·	·	0	·	·	·	·	·	·	·	·
O=C1c2cccc(NCCCNCCO)c2C(=O)c2cccc(NCCCNCCO)c21	·	0	94*	0	42*	42	21	38	-44	-21	34*	-32
CO[C@H]1CN(C)C(=O)c2ccc(NS(=O)(=O)c3ccccc3C)cc2OC[C@@H](C)N(S(C)(=O)=O)C[C@@H]1C	·	·	·	0	·	·	·	·	·	·	·	·
